In ChEMBL document CHEMBL1138216, “Design and synthesis of novel derivatives of the muscarinic agonist tetra(ethylene glycol)(3-methoxy-1,2,5-thiadiazol-4-yl) [3-(1-methyl-1,2,5,6-tetrahydropyrid-3-yl)-1,2,5-thiadiazol-4-yl] ether (CDD-0304): effects of structural modifications on the binding and activity at muscarinic receptor …” (J Med Chem, 2006):
Changes are numbered by the printed parent chain. Activity calls are given as the source filed them. The rule behind the calls is not given here.

How the values were obtained:
[1] = target: T1, Muscarinic acetylcholine receptor M3 (Homo sapiens, UniProt P20309); test: Agonist activity at human M3 receptor expressed in A9 L cells assessed as stimulation of phosphoinositide hydrolysis; type: functional, cell-based, L929
T1 sequence (P20309 whole entry): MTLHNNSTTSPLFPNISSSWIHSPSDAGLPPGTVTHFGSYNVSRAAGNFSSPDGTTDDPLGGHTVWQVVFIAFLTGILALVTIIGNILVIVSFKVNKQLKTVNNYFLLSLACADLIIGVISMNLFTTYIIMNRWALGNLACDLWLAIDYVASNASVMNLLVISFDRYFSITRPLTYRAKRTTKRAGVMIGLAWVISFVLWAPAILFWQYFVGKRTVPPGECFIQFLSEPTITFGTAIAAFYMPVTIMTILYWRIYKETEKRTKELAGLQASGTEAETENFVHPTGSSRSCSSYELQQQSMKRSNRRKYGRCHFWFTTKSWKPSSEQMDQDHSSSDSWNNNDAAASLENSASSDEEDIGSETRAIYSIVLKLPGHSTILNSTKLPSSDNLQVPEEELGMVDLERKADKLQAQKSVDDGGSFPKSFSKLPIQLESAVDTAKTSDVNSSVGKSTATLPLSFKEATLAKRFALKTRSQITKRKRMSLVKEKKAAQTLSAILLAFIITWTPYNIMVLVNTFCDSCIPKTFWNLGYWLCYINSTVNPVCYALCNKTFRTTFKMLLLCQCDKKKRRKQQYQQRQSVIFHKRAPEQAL

[2] = test system: T2, Muscarinic acetylcholine receptor M1 (Homo sapiens), P11229 [E170K]; test: Agonist activity at human M1 receptor E170K mutant expressed in A9 L cells assessed as stimulation of phosphoinositide hydrolysis relative to carbachol; type: functional, cell-based; settings: L929
T2 sequence (whole entry): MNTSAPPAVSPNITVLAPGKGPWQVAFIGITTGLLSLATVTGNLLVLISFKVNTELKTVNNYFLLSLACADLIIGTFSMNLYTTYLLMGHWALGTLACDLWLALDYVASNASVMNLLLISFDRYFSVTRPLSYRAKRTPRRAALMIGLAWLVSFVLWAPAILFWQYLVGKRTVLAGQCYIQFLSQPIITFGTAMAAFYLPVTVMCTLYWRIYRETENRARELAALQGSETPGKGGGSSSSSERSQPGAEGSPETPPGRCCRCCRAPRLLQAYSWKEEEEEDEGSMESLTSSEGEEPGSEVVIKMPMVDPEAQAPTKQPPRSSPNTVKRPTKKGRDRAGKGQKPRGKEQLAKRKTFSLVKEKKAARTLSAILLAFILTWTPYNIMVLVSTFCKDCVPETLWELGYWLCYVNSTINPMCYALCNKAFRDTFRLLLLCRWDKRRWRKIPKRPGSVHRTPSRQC
In short: (§1)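 A9 L cells stably expressing the receptor, seeded 24 h, labelled overnight with 10 µCi/mL [3H]inositol in inositol-free DMEM; ligands in HBSS with 10 mM LiCl, 20 mM HEPES, 37 °C, 1 h; formic acid extraction, inositol phosphates counted by SPA beads.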

[3] = target: Muscarinic acetylcholine receptor M1/M5 chimeric protein (Homo sapiens) (UniProt P11229+P08912); test: Agonist activity at human M1/M5(o2o3) chimeric receptor expressed in A9 L cells assessed as stimulation of phosphoinositide hydrolysis relative to carbachol; type: functional, cell-based; settings: L929; in short: as §1
Muscarinic acetylcholine receptor M1/M5 chimeric protein (Homo sapiens), sequence (P11229 whole entry, looked up, change not shown, one chain of several): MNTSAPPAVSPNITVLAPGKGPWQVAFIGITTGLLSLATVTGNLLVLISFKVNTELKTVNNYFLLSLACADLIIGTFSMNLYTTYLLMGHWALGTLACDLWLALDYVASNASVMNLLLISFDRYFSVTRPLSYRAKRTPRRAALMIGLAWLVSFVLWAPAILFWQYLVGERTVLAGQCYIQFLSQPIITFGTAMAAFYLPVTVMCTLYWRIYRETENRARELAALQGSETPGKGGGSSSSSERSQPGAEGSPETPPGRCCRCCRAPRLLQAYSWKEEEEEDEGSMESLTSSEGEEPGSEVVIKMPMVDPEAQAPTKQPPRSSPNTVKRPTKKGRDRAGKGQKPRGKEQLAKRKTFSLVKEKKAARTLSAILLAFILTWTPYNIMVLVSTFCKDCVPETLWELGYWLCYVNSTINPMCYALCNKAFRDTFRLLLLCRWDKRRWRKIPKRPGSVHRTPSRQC

Rattus norvegicus [4] = test: Antipsychotic activity in sc dosed Sprague-Dawley rat assessed as ability to reverse apomorphine effect on prepulse inhibition of the startle response; type: functional, organism-based
In short: (§2)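 Male Sprague-Dawley rats, 250-300 g, habituated a day before. Drug in water or saline sc (1 mL/kg) 25 min, apomorphine 1.0 mg/kg 5 min pre-test; muscarinic agonists 0.1-3 mg/kg. Session of 15 each pulse-alone (120 dB, 100 ms) and pulse preceded 200 ms by 20 ms prepulse 12 dB above 70 dB background; 12 rats/group; %PPI calculated.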

[5] = target: T3, Muscarinic acetylcholine receptor M1 (Homo sapiens, UniProt P11229); test: Inhibition of [3H](R)-QNB binding to human M1 receptor expressed in A9 L cells; type: cell-based, A9L
T3 sequence (P11229 whole entry): T2 sequence (whole entry) with K170E

[6] = target: Muscarinic acetylcholine receptor M1 (Homo sapiens, UniProt P11229, E170K); type: functional, cell-based, L929
[7] = target: T4, Muscarinic acetylcholine receptor M1/M5 chimeric protein (Homo sapiens, UniProt P08912+P11229); test: Agonist activity at human M1/M5(o2) chimeric receptor expressed in A9 L cells assessed as stimulation of phosphoinositide hydrolysis; type: functional, cell-based, L929
T4 sequence (P11229 whole entry): T2 sequence (whole entry) with K170E
T4 sequence (P08912 whole entry): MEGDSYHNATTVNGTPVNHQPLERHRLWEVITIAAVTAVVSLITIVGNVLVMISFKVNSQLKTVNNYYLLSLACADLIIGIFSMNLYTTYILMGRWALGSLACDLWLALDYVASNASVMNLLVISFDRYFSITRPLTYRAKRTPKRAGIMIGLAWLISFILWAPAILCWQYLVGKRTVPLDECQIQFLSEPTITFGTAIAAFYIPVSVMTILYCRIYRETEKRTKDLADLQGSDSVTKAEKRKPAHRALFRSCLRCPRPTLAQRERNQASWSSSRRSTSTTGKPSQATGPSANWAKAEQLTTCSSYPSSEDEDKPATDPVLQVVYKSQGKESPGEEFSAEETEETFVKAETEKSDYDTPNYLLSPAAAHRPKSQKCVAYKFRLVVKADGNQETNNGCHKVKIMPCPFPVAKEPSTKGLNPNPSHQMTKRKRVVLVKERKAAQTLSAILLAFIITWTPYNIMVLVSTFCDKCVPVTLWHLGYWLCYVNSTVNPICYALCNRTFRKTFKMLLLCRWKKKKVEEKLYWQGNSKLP

[8] = target: Muscarinic acetylcholine receptor M1 (Homo sapiens, UniProt P11229, Q185E); type: functional, cell-based, L929
Muscarinic acetylcholine receptor M1 (Homo sapiens, UniProt P11229, Q185E), sequence (P11229 whole entry Q185E): as the sequence (P11229 whole entry, looked up, change not shown, one chain of several) above, with Q185E counted along it

Rattus norvegicus [9] = test: Antipsychotic activity in Sprague-Dawley rat assessed as ability to reverse apomorphine effect on prepulse inhibition of the startle response at 1 mg/kg, sc; type: functional, organism-based; set-up: dose 1 mg/kg; in short: as §2
[10] = target: T4, Muscarinic acetylcholine receptor M1/M5 chimeric protein; test: Inhibition of [3H](R)-QNB binding to human M1/M5(o3) chimeric receptor expressed in A9 L cells; type: cell-based, A9L
[11] = target: T4, Muscarinic acetylcholine receptor M1/M5 chimeric protein; test: Agonist activity at human M1/M5(o3) chimeric receptor expressed in A9 L cells assessed as stimulation of phosphoinositide hydrolysis; type: functional, cell-based, L929
[12] = target: T4, Muscarinic acetylcholine receptor M1/M5 chimeric protein; test: Inhibition of [3H](R)-QNB binding to human M1/M5(o2o3) chimeric receptor expressed in A9 L cells; type: cell-based, A9L
[13] = target: T4, Muscarinic acetylcholine receptor M1/M5 chimeric protein; test: Inhibition of [3H](R)-QNB binding to human M1/M5(o2) chimeric receptor expressed in A9 L cells; type: cell-based, A9L
[14] = target: T1, Muscarinic acetylcholine receptor M3; test: Antagonist activity at human M3 receptor assessed as inhibition of carbachol […]; settings: read-out: pA2 (converted)

EC50 [1] [nM]	SMILES	Smax [2] [%]	Smax [3] [%]	Activity (Rattus norvegicus [4])	Ki [5] [nM]	EC50 [6] [nM]	EC50 [7] [nM]	EC50 [8] [nM]	Activity (Rattus norvegicus [9])	Ki [10] [nM]	EC50 [11] [nM]	Ki [12] [nM]	Ki [13] [nM]	Kb [14] [nM]
25100	CCCCCCOc1nsnc1C1=CCCN(C)C1 [XANOMELINE]	31	20	inactive										
	COc1nsnc1OCCOCCOCCOCCOc1nsnc1C1=CCCN(C)C1	27	5.3		50.1	2000	79.4	251	Active	126	100	316	200	158
